According to ChEMBL document CHEMBL1135628, “Potent and long-acting corticotropin releasing factor (CRF) receptor 2 selective peptide competitive antagonists” (J Med Chem, 2002):

Legend:
[1] = target: T1, Corticotropin-releasing factor receptor 1 (Homo sapiens, UniProt P34998); experiment: Inhibition of recombinant corticotropin releasing factor receptor 1 assayed using nonselective [125I]-labeled agonist [Tyr0,Glu1,Nle17]-sauvagine
T1 sequence (P34998 whole entry): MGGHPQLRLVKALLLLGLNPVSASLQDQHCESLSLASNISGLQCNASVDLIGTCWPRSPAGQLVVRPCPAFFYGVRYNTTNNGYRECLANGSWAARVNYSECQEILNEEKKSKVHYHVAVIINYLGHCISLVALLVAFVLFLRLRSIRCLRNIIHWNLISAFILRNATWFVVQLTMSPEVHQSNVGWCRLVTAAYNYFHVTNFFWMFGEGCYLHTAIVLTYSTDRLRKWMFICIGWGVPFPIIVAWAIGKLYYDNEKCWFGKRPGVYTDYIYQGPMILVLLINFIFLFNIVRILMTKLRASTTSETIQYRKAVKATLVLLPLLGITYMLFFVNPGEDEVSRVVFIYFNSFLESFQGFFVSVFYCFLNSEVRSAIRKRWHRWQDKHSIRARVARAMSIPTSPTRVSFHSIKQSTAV
Outline: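 Crude plasma membranes from stable CHO lines expressing hCRF1 or mCRF2β, stored in 10% sucrose at -80 °C. Incubated 90 min at room temperature, then washed and filtered. IC50 taken from one representative assay, repeated at least twice.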

[2] = target: Corticotropin-releasing factor receptor 2 (Mus musculus) (UniProt Q60748); experiment: Inhibition of recombinant mouse corticotropin releasing factor receptor 2 beta (CRF2beta) assayed using nonselective [125I]-labeled agonist [Tyr0,Glu1,Nle17]-sauvagine as radioligand
Sequence of Corticotropin-releasing factor receptor 2 (Mus musculus) (Q60748 whole entry, looked up): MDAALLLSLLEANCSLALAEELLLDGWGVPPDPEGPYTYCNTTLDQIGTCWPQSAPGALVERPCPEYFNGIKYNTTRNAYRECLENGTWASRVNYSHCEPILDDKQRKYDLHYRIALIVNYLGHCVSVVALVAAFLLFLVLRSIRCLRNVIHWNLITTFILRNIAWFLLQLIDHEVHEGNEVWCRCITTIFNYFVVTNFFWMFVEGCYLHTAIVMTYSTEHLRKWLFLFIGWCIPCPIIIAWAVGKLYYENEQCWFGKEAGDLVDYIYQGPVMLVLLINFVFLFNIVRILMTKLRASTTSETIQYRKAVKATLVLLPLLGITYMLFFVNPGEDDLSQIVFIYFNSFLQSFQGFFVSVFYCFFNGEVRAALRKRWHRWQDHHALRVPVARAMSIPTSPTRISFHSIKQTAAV

Row | Compound | IC50 [1] [nM] | IC50 [2] [nM]
1 | CCCC[C@H](NC(=O)[C@H](CCCCN)NC(=O)[C@H](CCCN=C(N)N)NC(=O)[C@H](CC(C)C)NC(=O)[C@](C)(CC(C)C)NC(=O)[C@H](Cc1c[nH]cn1)NC(=O)[C@@H](Cc1ccccc1)NC(=O)[C@H](CO)NC(=O)[C@H](CC(C)C)NC(=O)[C@H](CC(=O)O)NC(C)=O)C(=O)N[C@H](C(=O)N[C@@H](CCC(=O)O)C(=O)N[C@H](C(=O)N[C@@H](CCC(=O)O)C(=O)N[C@@H](CCCCN)C(=O)N[C@@H](CCC(N)=O)C(=O)N[C@@H](CCC(=O)O)C(=O)N[C@@H](CCCCN)C(=O)N[C@@H](CCC(=O)O)C(=O)N[C@@H](CCCCN)C(=O)N[C@@H](CCC(N)=O)C(=O)N[C@@H](CCC(N)=O)C(=O)N[C@H]1CCC(=O)NCCCC[C@@H](C(=O)N[C@@H](CCCN=C(N)N)C(=O)N[C@@H](CC(C)C)C(=O)N[C@@H](CC(C)C)C(=O)N[C@@H](CC(C)C)C(=O)N[C@@H](CC(=O)O)C(=O)N[C@@](C)(CC(C)C)C(=O)N[C@H](C(N)=O)[C@@H](C)CC)NC(=O)[C@H](CC(N)=O)NC(=O)[C@H](C)NC1=O)[C@@H](C)CC)[C@@H](C)CC | > 500 | 81
2 | CCCC[C@H](NC(=O)[C@H](CCCCN)NC(=O)[C@H](CCCN=C(N)N)NC(=O)[C@H](CC(C)C)NC(=O)[C@](C)(CC(C)C)NC(=O)[C@H](Cc1c[nH]cn1)NC(=O)[C@@H](Cc1ccccc1)NC(=O)[C@H](CO)NC(=O)[C@H](CC(C)C)NC(=O)[C@H](CC(=O)O)NC(C)=O)C(=O)N[C@H](C(=O)N[C@@H](CCC(=O)O)C(=O)N[C@H](C(=O)N[C@@H](CCC(=O)O)C(=O)N[C@@H](CCCCN)C(=O)N[C@@H](CCC(N)=O)C(=O)N[C@@H](CCC(=O)O)C(=O)N[C@@H](CCCCN)C(=O)N[C@@H](CCC(=O)O)C(=O)N[C@@H](CCCCN)C(=O)N[C@@H](CCC(N)=O)C(=O)N[C@@H](CCC(N)=O)C(=O)N[C@@H](C)C(=O)N[C@@H](C)C(=O)N[C@@H](CCC(N)=O)C(=O)N[C@@H](CC(N)=O)C(=O)N[C@@H](CCCN=C(N)N)C(=O)N[C@@H](CCCCNC(C)=O)C(=O)N[C@@H](CC(C)C)C(=O)N[C@@H](CC(C)C)C(=O)N[C@@H](CC(=O)O)C(=O)N[C@@](C)(CC(C)C)C(=O)N[C@H](C(N)=O)[C@@H](C)CC)[C@@H](C)CC)[C@@H](C)CC | 3.4 | 0.51
3 | CCCC[C@H](NC(=O)[C@H](CCCCN)NC(=O)[C@H](CCCN=C(N)N)NC(=O)[C@H](CC(C)C)NC(=O)[C@](C)(CC(C)C)NC(=O)[C@H](Cc1c[nH]cn1)NC(=O)[C@@H](Cc1ccccc1)NC(=O)[C@H](CO)NC(=O)[C@H](CC(C)C)NC(=O)[C@H](CC(=O)O)NC(C)=O)C(=O)N[C@H](C(=O)N[C@@H](CCC(=O)O)C(=O)N[C@H](C(=O)N[C@@H](CCC(=O)O)C(=O)N[C@@H](CCCCN)C(=O)N[C@@H](CCC(N)=O)C(=O)N[C@@H](CCC(=O)O)C(=O)N[C@@H](CCCCN)C(=O)N[C@@H](CCC(=O)O)C(=O)N[C@@H](CCCCN)C(=O)N[C@H]1CCC(=O)NCCCC[C@@H](C(=O)N[C@@H](CC(N)=O)C(=O)N[C@@H](CC(N)=O)C(=O)N[C@@H](CCCN=C(N)N)C(=O)N[C@@H](CC(C)C)C(=O)N[C@@H](CC(C)C)C(=O)N[C@@H](CC(C)C)C(=O)N[C@@H](CC(=O)O)C(=O)N[C@@](C)(CC(C)C)C(=O)N[C@H](C(N)=O)[C@@H](C)CC)NC(=O)[C@H](C)NC(=O)[C@H](CCC(N)=O)NC1=O)[C@@H](C)CC)[C@@H](C)CC | 7.7 | 0.57
4 | CCCC[C@H](NC(=O)[C@H](CCCCN)NC(=O)[C@H](CCCN=C(N)N)NC(=O)[C@H](CC(C)C)NC(=O)[C@](C)(CC(C)C)NC(=O)[C@H](Cc1c[nH]cn1)NC(=O)[C@@H](Cc1ccccc1)NC(=O)[C@H](CO)NC(=O)[C@H](CC(C)C)NC(=O)[C@H](CC(=O)O)NC(C)=O)C(=O)N[C@H](C(=O)N[C@@H](CCC(=O)O)C(=O)N[C@H](C(=O)N[C@@H](CCC(=O)O)C(=O)N[C@@H](CCCCN)C(=O)N[C@@H](CCC(N)=O)C(=O)N[C@@H](CCC(=O)O)C(=O)N[C@@H](CCCCN)C(=O)N[C@@H](CCC(=O)O)C(=O)N[C@@H](CCCCN)C(=O)N[C@@H](CCC(N)=O)C(=O)N[C@@H](CCC(N)=O)C(=O)N[C@@H](C)C(=O)N[C@@H](C)C(=O)N[C@@H](CC(N)=O)C(=O)N[C@@H](CC(N)=O)C(=O)N[C@@H](CCCN=C(N)N)C(=O)N[C@@H](CC(C)C)C(=O)N[C@@H](CC(C)C)C(=O)N[C@@H](CC(C)C)C(=O)N[C@@H](CC(=O)O)C(=O)N[C@@](C)(CC(C)C)C(=O)N[C@H](C(N)=O)[C@@H](C)CC)[C@@H](C)CC)[C@@H](C)CC | 18.4 | 0.42

More lines, now with the values ahead:

Row | IC50 [1] [nM] | IC50 [2] [nM] | Compound
5 | 5.9 | 0.61 | CCCC[C@H](NC(=O)[C@H](CCCCN)NC(=O)[C@H](CCCN=C(N)N)NC(=O)[C@H](CC(C)C)NC(=O)[C@](C)(CC(C)C)NC(=O)[C@H](Cc1c[nH]cn1)NC(=O)[C@@H](Cc1ccccc1)NC(=O)[C@H](CO)NC(=O)[C@H](CC(C)C)NC(=O)[C@H](CC(=O)O)NC(C)=O)C(=O)N[C@H](C(=O)N[C@@H](CCC(=O)O)C(=O)N[C@H](C(=O)N[C@@H](CCC(=O)O)C(=O)N[C@@H](CCCCN)C(=O)N[C@@H](CCC(N)=O)C(=O)N[C@@H](CCC(=O)O)C(=O)N[C@@H](CCCCN)C(=O)N[C@@H](CCC(=O)O)C(=O)N[C@@H](CCCCN)C(=O)N[C@@H](CCC(N)=O)C(=O)N[C@@H](CCC(N)=O)C(=O)N[C@@H](C)C(=O)N[C@@H](C)C(=O)N[C@H]1CCC(=O)NCCCC[C@@H](C(=O)N[C@@H](CC(C)C)C(=O)N[C@@H](CC(C)C)C(=O)N[C@@H](CC(=O)O)C(=O)N[C@@](C)(CC(C)C)C(=O)N[C@H](C(N)=O)[C@@H](C)CC)NC(=O)[C@H](CCCN=C(N)N)NC(=O)[C@H](CC(N)=O)NC1=O)[C@@H](C)CC)[C@@H](C)CC
6 | > 100 | > 100 | CCCC[C@H](NC(=O)[C@H](CCCCN)NC(=O)[C@H](CCCN=C(N)N)NC(=O)[C@H](CC(C)C)NC(=O)[C@](C)(CC(C)C)NC(=O)[C@H](Cc1c[nH]cn1)NC(=O)[C@@H](Cc1ccccc1)NC(=O)[C@H](CO)NC(=O)[C@H](CC(C)C)NC(=O)[C@H](CC(=O)O)NC(C)=O)C(=O)N[C@H](C(=O)N[C@@H](CCC(=O)O)C(=O)N[C@H](C(=O)N[C@@H](CCC(=O)O)C(=O)N[C@@H](CCCCN)C(=O)N[C@@H](CCC(N)=O)C(=O)N[C@@H](CCC(=O)O)C(=O)N[C@@H](CCCCN)C(=O)N[C@@H](CCC(=O)O)C(=O)N[C@@H](CCCCN)C(=O)N[C@@H](CCC(N)=O)C(=O)N[C@@H](CCC(N)=O)C(=O)N[C@@H](C)C(=O)N[C@@H](C)C(=O)N[C@@H](CC(N)=O)C(=O)N[C@H]1CCC(=O)NCCCC[C@@H](C(=O)N[C@@H](CC(C)C)C(=O)N[C@@H](CC(=O)O)C(=O)N[C@@](C)(CC(C)C)C(=O)N[C@H](C(N)=O)[C@@H](C)CC)NC(=O)[C@H](CC(C)C)NC(=O)[C@H](CCCN=C(N)N)NC1=O)[C@@H](C)CC)[C@@H](C)CC
7 | > 100 | 17.8 | CCCC[C@H](NC(=O)[C@H](CCCCN)NC(=O)[C@H](CCCN=C(N)N)NC(=O)[C@H](CC(C)C)NC(=O)[C@](C)(CC(C)C)NC(=O)[C@H](Cc1c[nH]cn1)NC(=O)[C@@H](Cc1ccccc1)NC(=O)[C@H](CO)NC(=O)[C@H](CC(C)C)NC(=O)[C@H](CC(=O)O)NC(C)=O)C(=O)N[C@H](C(=O)N[C@@H](CCC(=O)O)C(=O)N[C@H](C(=O)N[C@@H](CCC(=O)O)C(=O)N[C@@H](CCCCN)C(=O)N[C@@H](CCC(N)=O)C(=O)N[C@@H](CCC(=O)O)C(=O)N[C@@H](CCCCN)C(=O)N[C@@H](CCC(=O)O)C(=O)N[C@@H](CCCCN)C(=O)N[C@@H](CCC(N)=O)C(=O)N[C@@H](CCC(N)=O)C(=O)N[C@@H](C)C(=O)N[C@@H](C)C(=O)N[C@@H](CC(N)=O)C(=O)N[C@@H](CC(N)=O)C(=O)N[C@H]1CCC(=O)NCCCC[C@@H](C(=O)N[C@@H](CC(=O)O)C(=O)N[C@@](C)(CC(C)C)C(=O)N[C@H](C(N)=O)[C@@H](C)CC)NC(=O)[C@H](CC(C)C)NC(=O)[C@H](CC(C)C)NC1=O)[C@@H](C)CC)[C@@H](C)CC
8 | 45 | 1.3 | CCCC[C@H](NC(=O)[C@H](CCCCN)NC(=O)[C@H](CCCN=C(N)N)NC(=O)[C@H](CC(C)C)NC(=O)[C@](C)(CC(C)C)NC(=O)[C@H](Cc1c[nH]cn1)NC(=O)[C@@H](Cc1ccccc1)NC(=O)[C@H](CO)NC(=O)[C@H](CC(C)C)NC(=O)[C@H](CC(=O)O)NC(C)=O)C(=O)N[C@H](C(=O)N[C@@H](CCC(=O)O)C(=O)N[C@H](C(=O)N[C@@H](CCC(=O)O)C(=O)N[C@@H](CCCCN)C(=O)N[C@@H](CCC(N)=O)C(=O)N[C@@H](CCC(=O)O)C(=O)N[C@@H](CCCCN)C(=O)N[C@@H](CCC(=O)O)C(=O)N[C@H]1CCC(=O)NCCCC[C@@H](C(=O)N[C@@H](C)C(=O)N[C@@H](CC(N)=O)C(=O)N[C@@H](CC(N)=O)C(=O)N[C@@H](CCCN=C(N)N)C(=O)N[C@@H](CC(C)C)C(=O)N[C@@H](CC(C)C)C(=O)N[C@@H](CC(C)C)C(=O)N[C@@H](CC(=O)O)C(=O)N[C@@](C)(CC(C)C)C(=O)N[C@H](C(N)=O)[C@@H](C)CC)NC(=O)[C@H](CCC(N)=O)NC(=O)[C@H](CCC(N)=O)NC1=O)[C@@H](C)CC)[C@@H](C)CC
